Assay [1] addresses Vascular endothelial growth factor receptor 1 (Homo sapiens) (UniProt P17948). The assay is described as follows: Inhibition of human recombinant FLT1 at 40 nM in presence of ATP by radiometric assay relative to control.
Assay [2] addresses T1, Ephrin type-B receptor 2 (Homo sapiens) (UniProt P29323).
T1 sequence (whole entry): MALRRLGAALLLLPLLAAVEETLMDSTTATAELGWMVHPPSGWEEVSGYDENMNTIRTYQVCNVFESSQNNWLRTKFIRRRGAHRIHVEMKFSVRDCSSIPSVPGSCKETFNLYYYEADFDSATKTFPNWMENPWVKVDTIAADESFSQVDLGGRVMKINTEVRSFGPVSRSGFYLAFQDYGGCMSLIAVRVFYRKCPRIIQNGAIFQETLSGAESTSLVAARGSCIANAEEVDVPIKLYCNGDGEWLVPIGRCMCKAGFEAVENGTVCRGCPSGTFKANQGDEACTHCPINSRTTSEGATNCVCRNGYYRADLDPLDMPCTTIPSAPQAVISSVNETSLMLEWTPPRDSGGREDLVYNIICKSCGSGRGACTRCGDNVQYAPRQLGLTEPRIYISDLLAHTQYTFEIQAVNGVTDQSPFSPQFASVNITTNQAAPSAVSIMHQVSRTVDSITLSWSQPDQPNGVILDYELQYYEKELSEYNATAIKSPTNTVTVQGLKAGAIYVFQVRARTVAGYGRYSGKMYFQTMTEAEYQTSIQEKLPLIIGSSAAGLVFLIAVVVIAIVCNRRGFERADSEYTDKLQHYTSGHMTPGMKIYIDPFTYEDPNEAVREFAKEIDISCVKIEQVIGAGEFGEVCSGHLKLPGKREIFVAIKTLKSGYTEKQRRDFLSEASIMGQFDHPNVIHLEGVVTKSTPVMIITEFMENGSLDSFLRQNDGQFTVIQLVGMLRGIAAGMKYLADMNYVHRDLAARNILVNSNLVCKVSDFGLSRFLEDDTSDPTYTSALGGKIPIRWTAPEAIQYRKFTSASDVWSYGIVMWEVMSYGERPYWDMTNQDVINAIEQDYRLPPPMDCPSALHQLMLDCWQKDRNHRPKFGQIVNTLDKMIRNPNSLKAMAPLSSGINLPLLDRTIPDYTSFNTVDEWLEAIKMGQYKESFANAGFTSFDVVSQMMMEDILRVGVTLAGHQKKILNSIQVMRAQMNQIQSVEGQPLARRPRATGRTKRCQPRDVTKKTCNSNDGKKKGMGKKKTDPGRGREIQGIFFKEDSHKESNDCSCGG
The assay is described as follows: Inhibition of human recombinant EphB2 at 500 nM in presence of ATP by radiometric assay relative to control.

The target in assay [3] is Mitogen-activated protein kinase 8 (Homo sapiens) (UniProt P45983). The assay is described as follows: Inhibition of human recombinant JNK1 at 15 nM in presence of ATP by radiometric assay relative to control.
In assay [4] the target is T2, cGMP-dependent protein kinase 1 (Homo sapiens) (UniProt Q13976).
T2 sequence (whole entry): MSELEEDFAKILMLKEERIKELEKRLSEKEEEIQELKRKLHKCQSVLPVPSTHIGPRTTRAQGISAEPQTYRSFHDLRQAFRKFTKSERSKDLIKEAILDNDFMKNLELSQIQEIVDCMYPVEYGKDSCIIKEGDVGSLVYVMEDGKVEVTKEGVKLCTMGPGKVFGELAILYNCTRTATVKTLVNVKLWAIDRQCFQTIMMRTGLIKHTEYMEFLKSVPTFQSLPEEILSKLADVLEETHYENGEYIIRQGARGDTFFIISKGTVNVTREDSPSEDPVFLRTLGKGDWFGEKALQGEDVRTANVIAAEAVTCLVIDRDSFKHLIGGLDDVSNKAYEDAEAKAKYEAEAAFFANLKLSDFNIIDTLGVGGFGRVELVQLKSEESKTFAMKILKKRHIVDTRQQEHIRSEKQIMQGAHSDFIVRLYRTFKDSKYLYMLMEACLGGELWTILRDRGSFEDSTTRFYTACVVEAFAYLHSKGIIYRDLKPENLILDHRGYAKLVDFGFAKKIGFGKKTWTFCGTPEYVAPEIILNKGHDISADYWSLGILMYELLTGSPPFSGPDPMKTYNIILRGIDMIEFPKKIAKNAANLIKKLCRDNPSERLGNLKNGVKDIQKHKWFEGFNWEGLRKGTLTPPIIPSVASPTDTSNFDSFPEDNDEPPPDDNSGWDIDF
The assay is described as follows: Inhibition of human recombinant PKG1 at 15 nM in presence of ATP by radiometric assay relative to control.

The target in assay [5] is T3, Activin receptor type-1 (Homo sapiens) (UniProt Q04771).
T3 sequence (whole entry): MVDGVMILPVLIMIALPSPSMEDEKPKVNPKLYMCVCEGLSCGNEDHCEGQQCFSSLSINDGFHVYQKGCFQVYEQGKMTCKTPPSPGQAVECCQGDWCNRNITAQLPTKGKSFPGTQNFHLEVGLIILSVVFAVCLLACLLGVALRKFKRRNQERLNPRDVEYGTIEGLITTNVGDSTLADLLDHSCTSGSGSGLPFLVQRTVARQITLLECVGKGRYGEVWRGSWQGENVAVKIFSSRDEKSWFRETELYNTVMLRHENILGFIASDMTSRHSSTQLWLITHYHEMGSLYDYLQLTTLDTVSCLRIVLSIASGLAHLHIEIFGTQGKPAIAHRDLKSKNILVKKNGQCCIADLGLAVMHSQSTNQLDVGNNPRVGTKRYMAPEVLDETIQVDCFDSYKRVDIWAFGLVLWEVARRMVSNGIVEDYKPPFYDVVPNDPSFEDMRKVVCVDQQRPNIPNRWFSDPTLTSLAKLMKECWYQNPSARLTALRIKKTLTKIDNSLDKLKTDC
The assay is described as follows: Inhibition of human recombinant ALK2 at 15 nM related to control ULK1. A digest of the protocol:
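Panel of 327 recombinant human kinases, each assayed in vitro by radiometric activity assay in duplicate at a single inhibitor concentration per compound, chosen with reference to its ULK1 inhibition. Activity remaining was expressed as percent of vehicle control, and percent inhibition was calculated as 100 minus percent activity remaining.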

The target of assay [6] is Cyclin-dependent kinase 3 (Homo sapiens) (UniProt Q00526). The assay is described as follows: Inhibition of human recombinant CDK3 at 15 nM related to control ULK1.
The target of assay [7] is Protein-tyrosine kinase 2-beta (Homo sapiens) (UniProt Q14289). The assay is described as follows: Inhibition of human recombinant PYK2 at 15 nM related to control ULK1.
Assay [8] has as its target Proto-oncogene tyrosine-protein kinase Src (Homo sapiens) (UniProt P12931). The assay is described as follows: Inhibition of human recombinant SRC at 15 nM related to control ULK1.
Assay [9] has as its target Wee1-like protein kinase 2 (Homo sapiens) (UniProt P0C1S8). The assay is described as follows: Inhibition of human recombinant Wee1B at 15 nM related to control ULK1.

Usually inhibition stands for the drop in the measured response relative to a control, in per cent.

Chain of Cyclin-dependent kinase 3 (Homo sapiens) (Q00526 whole entry, looked up): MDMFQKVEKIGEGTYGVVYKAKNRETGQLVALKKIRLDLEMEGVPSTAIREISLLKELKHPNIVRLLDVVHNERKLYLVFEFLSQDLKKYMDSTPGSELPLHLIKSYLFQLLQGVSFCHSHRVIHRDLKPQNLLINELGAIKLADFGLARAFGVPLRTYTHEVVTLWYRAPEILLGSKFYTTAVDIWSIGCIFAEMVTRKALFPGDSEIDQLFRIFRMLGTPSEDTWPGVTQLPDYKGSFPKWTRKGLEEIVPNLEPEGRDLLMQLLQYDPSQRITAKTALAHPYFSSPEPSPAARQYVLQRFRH
Chain of Proto-oncogene tyrosine-protein kinase Src (Homo sapiens) (P12931 2-536 limits assumed): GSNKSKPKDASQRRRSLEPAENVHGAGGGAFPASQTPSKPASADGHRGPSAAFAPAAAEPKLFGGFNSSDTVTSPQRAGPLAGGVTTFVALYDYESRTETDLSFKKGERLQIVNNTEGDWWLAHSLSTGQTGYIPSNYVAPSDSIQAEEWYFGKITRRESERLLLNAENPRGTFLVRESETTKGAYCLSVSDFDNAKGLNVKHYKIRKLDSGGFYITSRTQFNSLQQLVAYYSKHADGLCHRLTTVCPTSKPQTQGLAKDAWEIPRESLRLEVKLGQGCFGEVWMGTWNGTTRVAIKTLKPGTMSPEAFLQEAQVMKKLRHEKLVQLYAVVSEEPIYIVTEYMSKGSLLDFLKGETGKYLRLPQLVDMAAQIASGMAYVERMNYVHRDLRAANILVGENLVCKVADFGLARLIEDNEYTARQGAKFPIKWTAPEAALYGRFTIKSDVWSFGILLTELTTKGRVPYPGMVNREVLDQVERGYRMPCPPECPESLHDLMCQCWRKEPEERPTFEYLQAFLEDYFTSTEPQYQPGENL
Chain of Protein-tyrosine kinase 2-beta (Homo sapiens) (Q14289 whole entry, looked up): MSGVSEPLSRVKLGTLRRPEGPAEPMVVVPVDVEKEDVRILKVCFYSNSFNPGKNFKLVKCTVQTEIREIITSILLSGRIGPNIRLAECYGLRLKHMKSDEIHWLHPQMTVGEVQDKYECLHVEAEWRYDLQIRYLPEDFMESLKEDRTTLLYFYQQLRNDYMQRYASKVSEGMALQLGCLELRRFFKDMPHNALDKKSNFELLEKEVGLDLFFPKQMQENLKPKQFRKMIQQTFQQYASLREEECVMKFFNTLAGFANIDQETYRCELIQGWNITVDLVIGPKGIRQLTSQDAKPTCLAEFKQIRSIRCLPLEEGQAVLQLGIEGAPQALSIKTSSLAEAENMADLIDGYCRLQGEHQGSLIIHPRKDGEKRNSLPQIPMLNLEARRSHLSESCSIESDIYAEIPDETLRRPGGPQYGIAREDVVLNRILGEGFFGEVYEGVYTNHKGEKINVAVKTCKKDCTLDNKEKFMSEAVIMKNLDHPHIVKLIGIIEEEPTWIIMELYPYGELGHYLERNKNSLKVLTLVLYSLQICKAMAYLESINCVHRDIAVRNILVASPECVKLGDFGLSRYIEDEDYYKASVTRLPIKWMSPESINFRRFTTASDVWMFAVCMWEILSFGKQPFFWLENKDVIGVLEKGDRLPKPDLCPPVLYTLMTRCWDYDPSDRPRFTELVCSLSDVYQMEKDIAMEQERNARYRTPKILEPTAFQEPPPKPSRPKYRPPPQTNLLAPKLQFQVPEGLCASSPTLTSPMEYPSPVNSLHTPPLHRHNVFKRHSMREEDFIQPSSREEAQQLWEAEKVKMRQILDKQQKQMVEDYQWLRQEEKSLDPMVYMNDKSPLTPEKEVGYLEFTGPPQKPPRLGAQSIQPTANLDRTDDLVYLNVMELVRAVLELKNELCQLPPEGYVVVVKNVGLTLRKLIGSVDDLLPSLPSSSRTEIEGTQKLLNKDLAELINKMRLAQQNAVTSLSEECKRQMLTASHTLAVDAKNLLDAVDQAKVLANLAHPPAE
Chain of Mitogen-activated protein kinase 8 (Homo sapiens) (P45983 whole entry): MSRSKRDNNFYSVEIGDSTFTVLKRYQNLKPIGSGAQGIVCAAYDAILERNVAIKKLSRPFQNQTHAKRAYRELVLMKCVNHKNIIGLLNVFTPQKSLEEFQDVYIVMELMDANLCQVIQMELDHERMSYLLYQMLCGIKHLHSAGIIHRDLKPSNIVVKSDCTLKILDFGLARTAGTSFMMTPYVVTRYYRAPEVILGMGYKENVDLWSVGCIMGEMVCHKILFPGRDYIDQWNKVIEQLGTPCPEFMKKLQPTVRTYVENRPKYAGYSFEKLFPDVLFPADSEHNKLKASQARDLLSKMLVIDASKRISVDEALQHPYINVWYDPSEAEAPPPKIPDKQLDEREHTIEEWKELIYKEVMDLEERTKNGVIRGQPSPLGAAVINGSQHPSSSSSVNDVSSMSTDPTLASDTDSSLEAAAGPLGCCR
Chain of Vascular endothelial growth factor receptor 1 (Homo sapiens) (P17948 whole entry): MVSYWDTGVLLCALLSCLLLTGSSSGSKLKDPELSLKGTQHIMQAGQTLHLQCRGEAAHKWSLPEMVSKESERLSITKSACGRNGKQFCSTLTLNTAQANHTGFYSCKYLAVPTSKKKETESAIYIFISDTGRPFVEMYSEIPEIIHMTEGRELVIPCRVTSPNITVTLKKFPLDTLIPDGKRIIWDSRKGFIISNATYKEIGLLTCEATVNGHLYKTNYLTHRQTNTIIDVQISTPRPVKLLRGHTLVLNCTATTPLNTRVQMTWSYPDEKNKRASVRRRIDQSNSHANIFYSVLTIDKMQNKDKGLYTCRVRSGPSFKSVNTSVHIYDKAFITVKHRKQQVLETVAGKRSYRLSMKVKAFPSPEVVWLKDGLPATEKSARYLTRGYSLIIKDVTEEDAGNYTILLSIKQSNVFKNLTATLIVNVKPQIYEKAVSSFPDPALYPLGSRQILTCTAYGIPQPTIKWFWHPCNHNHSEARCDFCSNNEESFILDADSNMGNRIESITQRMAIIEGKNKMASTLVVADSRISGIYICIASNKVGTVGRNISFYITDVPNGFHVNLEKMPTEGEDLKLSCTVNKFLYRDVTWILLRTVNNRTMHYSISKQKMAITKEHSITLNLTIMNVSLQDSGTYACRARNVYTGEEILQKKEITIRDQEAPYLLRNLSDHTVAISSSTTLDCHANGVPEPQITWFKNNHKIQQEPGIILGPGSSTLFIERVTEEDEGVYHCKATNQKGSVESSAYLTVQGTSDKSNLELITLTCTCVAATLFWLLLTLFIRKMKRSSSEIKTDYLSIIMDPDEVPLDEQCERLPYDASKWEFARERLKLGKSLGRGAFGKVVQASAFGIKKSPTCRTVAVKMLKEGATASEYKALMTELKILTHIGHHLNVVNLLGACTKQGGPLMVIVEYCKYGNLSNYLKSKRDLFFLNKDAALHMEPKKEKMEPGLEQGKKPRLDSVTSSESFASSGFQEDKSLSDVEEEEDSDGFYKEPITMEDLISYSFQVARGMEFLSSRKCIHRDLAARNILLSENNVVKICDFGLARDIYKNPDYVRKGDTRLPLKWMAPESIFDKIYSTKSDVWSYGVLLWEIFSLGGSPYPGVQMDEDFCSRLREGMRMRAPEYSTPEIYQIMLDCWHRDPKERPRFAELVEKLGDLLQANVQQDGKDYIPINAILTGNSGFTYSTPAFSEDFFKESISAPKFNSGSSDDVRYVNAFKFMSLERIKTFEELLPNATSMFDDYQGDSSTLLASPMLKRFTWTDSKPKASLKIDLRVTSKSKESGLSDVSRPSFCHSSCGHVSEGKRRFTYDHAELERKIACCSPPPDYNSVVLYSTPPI
Chain of Wee1-like protein kinase 2 (Homo sapiens) (P0C1S8 whole entry, looked up): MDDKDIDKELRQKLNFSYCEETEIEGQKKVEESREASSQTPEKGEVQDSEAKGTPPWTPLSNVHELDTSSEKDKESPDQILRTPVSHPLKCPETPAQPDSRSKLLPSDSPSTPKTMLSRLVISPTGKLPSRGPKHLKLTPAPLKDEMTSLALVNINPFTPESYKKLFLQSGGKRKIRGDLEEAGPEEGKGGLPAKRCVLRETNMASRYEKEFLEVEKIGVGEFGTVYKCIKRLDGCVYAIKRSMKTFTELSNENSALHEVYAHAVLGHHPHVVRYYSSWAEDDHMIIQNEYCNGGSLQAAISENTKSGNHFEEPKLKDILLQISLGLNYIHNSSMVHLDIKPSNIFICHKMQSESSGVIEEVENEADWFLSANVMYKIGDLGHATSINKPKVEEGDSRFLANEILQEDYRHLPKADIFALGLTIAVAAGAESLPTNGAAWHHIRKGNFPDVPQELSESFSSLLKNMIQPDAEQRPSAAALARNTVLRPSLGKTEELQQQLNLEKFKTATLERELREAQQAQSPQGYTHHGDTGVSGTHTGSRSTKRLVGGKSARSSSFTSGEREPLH

With `O=C(N[C@@H](C1CC1)C(F)(F)F)c1cc(-c2cnn3cc(-c4ccc(F)cc4)cnc23)cs1`, the inhibition in assay [1] is 18%.

Consider `CNC(=O)c1ccccc1Oc1nc(Nc2cc(OC)c(OC)c(OC)c2)ncc1Br`, for which the inhibition in assay [2] worked out at 15%.

For `CC(C)[C@H](NC(=O)c1cc(-c2cnn3cc(-c4ccc(OCCN5CCCCC5)cc4)cnc23)cs1)C(F)(F)F`, the results for the inhibition in assay [3] and in [4] were 8% and 0%, respectively. In addition, the fold change (FC) turned out to be 0.3 in assay [5]; 0.06 in assay [6]; 0 in assay [7]; 0.17 in assay [8]; 0.13 in [9].

For the origin of these results see ChEMBL document CHEMBL5653631, “A Potent and Selective ULK1 Inhibitor Suppresses Autophagy and Sensitizes Cancer Cells to Nutrient Stress” (iScience, 2018).
